Compound activity from PubChem BioAssay.
Hits are enriched below; roughly 1.8% of the tested compounds scored in any of these assays.
NCF1 inh = p47phox (human) inhibition; AID 1274; p47phox/p22phox peptide binding, fluorescence polarization, 2 h; inhibition, % at 24.7 µM; P14598; 220,000 tested, 0.53% active;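 active means inhibition above about 30%, limit read from the data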;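 further: 0% = p47phox with labelled peptide and 100% = labelled peptide alone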
TNAP inh no acc = inhibitors of human TNAP without phosphate acceptor. inhibition, % at 20 µM. 200,000 tested, 0.26% active. P05186. purified TNAP, CDP-star luminescence, 30 min. AID 1012;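 active means tissue-nonspecific alkaline phosphatase inhibition above about 50% at 20 µM in the single-dose screen, limit read from the data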;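 further: 0% = DMSO negative control and 100% = EDTA positive control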
Target sequence (P05186 whole entry, looked up): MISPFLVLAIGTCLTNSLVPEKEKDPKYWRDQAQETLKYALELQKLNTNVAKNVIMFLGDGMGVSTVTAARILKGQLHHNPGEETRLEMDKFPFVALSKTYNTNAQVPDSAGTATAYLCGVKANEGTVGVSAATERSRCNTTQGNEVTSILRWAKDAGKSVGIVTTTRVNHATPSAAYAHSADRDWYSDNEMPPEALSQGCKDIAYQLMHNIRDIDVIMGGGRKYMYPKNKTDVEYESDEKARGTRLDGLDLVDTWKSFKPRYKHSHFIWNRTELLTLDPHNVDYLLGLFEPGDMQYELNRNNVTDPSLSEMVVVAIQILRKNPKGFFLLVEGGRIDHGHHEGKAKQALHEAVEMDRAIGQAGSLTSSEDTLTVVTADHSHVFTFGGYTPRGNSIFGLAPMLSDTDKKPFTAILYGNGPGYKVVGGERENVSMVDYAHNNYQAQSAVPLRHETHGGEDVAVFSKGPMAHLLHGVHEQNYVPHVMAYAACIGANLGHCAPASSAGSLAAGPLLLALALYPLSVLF
Autophagy HCS = autophagy modulation, high-content screen | MEF GFP-LC3 puncta imaging; test concentration mostly 10 µM | calls only at 10 µM (by protocol) | 190,000 tested, 0.98% active | AID 463193;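 active means percentage of spot-positive cells more than 3 SD above its plate mean, without a fluorescence outlier flag or 80% toxicity; inconclusive means no clear call, values can overlap the other calls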;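 further: spot-positive cell cutoff set from DMSO-treated cells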
TNAP inh hiacc = inhibitors of human TNAP at high phosphate acceptor concentration; 200,000 tested, 0.03% active; inhibition, % at 20 µM; AID 1135; purified TNAP, CDP-star luminescence, 1 M DEA;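 active means over 50% inhibition of tissue-nonspecific alkaline phosphatase at 20 µM in the single-dose screen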;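 further: plate controls were DMSO wells for no effect and EDTA-quenched wells as full inhibition for full effect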
TNAP act hi DEA = activators of human TNAP at high phosphate acceptor concentration | P05186 | purified TNAP, CDP-star luminescence, 1 M DEA, 30 min; stronger effect = higher value; 0 = EDTA background, 1 = DMSO-only activity | activation factor at 20 µM | 200,000 tested, under 10 active | AID 1136;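 active means activation factor at least 2 at 20 µM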
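Dosing: 20 µM single point. System: human TNAP. Amount: TNAP 1/800 final. Incubation: 30 min, room temperature. Read-out: TNAP activation factor scaled between EDTA and DMSO control wells. Signal: luminescence from CDP-star hydrolysis. Medium: 1 M DEA, pH 9.8, Mg2+, Zn2+. Control set: EDTA negative control, DMSO positive control.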
Insulin prom up = MIN6 insulin promoter up-regulation; MIN6 insulin promoter-GFP reporter, high-content imaging; stronger effect = higher value; z-score at 5 µM; 190,000 tested, 0.3% active; AID 1625;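 active means z-score above 3 at 5 µM with at least 500 cells counted in the well; inconclusive means wells under 500 cells, flagged as cytotoxic or low count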
Active calls of the source: *; i = inactive; ? = inconclusive; . = no result given; + = active, no number.

SMILES	NCF1 inh	TNAP inh no acc	Autophagy HCS	TNAP inh hiacc	TNAP act hi DEA	Insulin prom up
CCn1cnc2sc(C(=O)N3CCN(Cc4ccc5c(c4)OCO5)CC3)c(C)c2c1=O	84.9*	-1.2	i	-0.7	1	0.34
CCn1c(SCC(=O)Nc2sc3c(c2C#N)CCCC3)nnc1-c1ccncc1	-4.8	58.0*	i	77.1*	0.2	0.15
Cc1ccc(Cn2cc(/C=N/Nc3ccc([N+](=O)[O-])cn3)c3ccccc32)cc1	-37.5	27.6	+	22.1	0.8	2.34
COc1ccc2nc(NC(=O)CSc3ccccc3)sc2c1	-29.3	-21.4	i	-3.2	1	0.77
O=C(NC1CCCC1)C1CC(c2ccc(F)cc2)=NO1 (stereo unspecified)	60.2*	7.9	i	-2.0	1	.
COc1ccc(C(=O)Oc2ccc3c(c2)OCO3)cc1OC	-14.1	-10.9	i	-4.9	1	0.26
CCCCNC(=O)CSc1nc2ccsc2c(=O)n1CCCC(=O)NCCc1ccc(S(N)(=O)=O)cc1	31.0*	3.3	i	3.5	1	0.34
c1ccc(COc2cccc(CNCc3cccnc3)c2)cc1	-4.3	-5.3	i	-3.9	1	0.04
CC(=O)/C=C/n1c(=S)oc2ccccc21	-10.5	-17.5	+	-0.8	1	-1.33
CC(C)CNS(=O)(=O)c1ccc(CCC(=O)NCCC2=CCCCC2)cc1	-6.5	-10.6	i	-4.8	1	0.2
COC(=O)c1c(-c2ccc3ccccc3c2)csc1NC(=O)Cc1ccc(OC)c(OC)c1	4.3	11.9	i	-4.7	1	-0.08
COc1ccc(NS(=O)(=O)c2cc(NC(=O)c3nc4nc(C)cc(C)n4n3)ccc2C)cc1	8.1	-6.8	+	-1.9	1	1.04
CC1(C)C(=O)Nc2ccccc2N1C(=O)COC(=O)C1CCCCC1	31.9*	-3.2	i	-3.8	1	-0.17
COc1cccc(/C=N/NC(=S)Nc2cccnc2)c1	-10.1	-5.6	+	-1.9	1	-0.4
CC12CCC(C(=O)N3CCN(Cc4ccccc4)CC3)(OC1=O)C2(C)C (stereo unspecified)	31.8*	-20.6	i	-6.1	1.1	-0.43
CCCc1n[nH]c2c1C(=O)C(C(=O)OC)C(C)(C)C2 (stereo unspecified)	13.3	61.3*	i	3.3	1	3.65*
COc1ccc(CCNC(=O)C(=O)Nc2ccc3c(c2)OCO3)cc1OC	-4.7	-4.2	i	-4.5	1	-0.2
COc1cc2cc(CN(Cc3cccnc3)C(=O)Nc3ccccc3F)c(=O)[nH]c2cc1OC	11.8	-1.8	i	-4.1	1	.
O=c1cc(CN2CCN(c3cccc(C(F)(F)F)c3)CC2)nc2sccn12	-12.0	.	.	.	.	-0.34
O=C(O)CCCn1cc(NC(=O)c2c(F)cccc2F)cn1	-4.5	-12.5	i	-2.4	1	-0.06
N=C1CCC(=N)c2c1c(O)c1ccccc1c2O	125.0*	.	.	.	.	0.23
CN1CCN(Cc2nc(N)nc(Nc3ccc4c(c3)OCCO4)n2)CC1	-12.5	15.5	i	0.9	1	4.73*
CN(C)c1ccc(C(c2ccc(N(C)C)cc2)c2ccc([N+](=O)[O-])cc2)cc1	37.5*	.	.	.	.	-0.48
CC(C)(C)c1ccc(C(=O)NNC(=O)C2CCCCC2)cc1	31.1*	-136.9	i	-1.3	1	.
CCCCCCN1C=C/C(=C\C=C(C#N)C#N)c2ccccc21	127.8*	39.1	i	45.4	0.5	.
SMILES	NCF1 inh	TNAP inh no acc	Autophagy HCS	TNAP inh hiacc	TNAP act hi DEA	Insulin prom up
C#CCOCCOCCOCCNc1nc(N2CCN(C(=O)[C@H](CCCCN)n3cc([C@@H](N)CO)nn3)CC2)nc(N2CCN(C(=O)[C@H](Cc3cc4ccccc4[nH]3)n3cc([C@@H](N)CO)nn3)CC2)n1	38.9*	.	.	.	.	0.75
O=C(O)Cc1c(C(=O)O)[nH]c2ccc(C(=O)O)cc12	-10.5	.	.	.	.	-0.58
COc1ccc2nc3sc(C(=O)NCc4cccs4)c(N)c3cc2c1	-13.3	0.4	+	-1.7	1	0.24
COc1ccc(/C=C2\CCC/C(=C\C=N\N(C)C)C2=O)cc1	-34.7	16.6	i	7.4	0.9	-1.23
CCOC(=O)c1cc(-c2ccc(C)o2)n[nH]1	-12.5	68.5*	i	0.4	1	-0.06
Cc1cccc(CC(=O)c2c[nH]c3ccccc23)c1	-1.0	.	.	.	.	-0.33
CN(Cc1cn(C)c2ccccc12)C(=S)Nc1cc(F)cc(F)c1	-13.6	-1.6	i	-2.0	1	0.07
COc1ccc(/C=N/NC(=O)c2ccncc2)cc1Cn1nc([N+](=O)[O-])c(Br)c1C	-0.7	-5.5	i	-2.1	1	-0.68
CC(C)CC(=O)NC(=S)Nc1ccc(S(=O)(=O)Nc2nccs2)cc1	-8.7	-14.0	+	2.4	1	-0.08
Cn1cccc1-c1cc(C(=O)N2CCc3c([nH]c4ccccc34)C2c2ccccn2)[nH]n1 (stereo unspecified)	-19.1	18.5	i	-3.3	1	.
CN1C(=S)SC2CS(=O)(=O)CC21 (stereo unspecified)	-7.8	.	.	.	.	.
Cc1ccc(Cn2nc(C)c(NC(=O)CSc3nc4c(c(C(F)(F)F)n3)CCc3ccccc3-4)c2C)cc1	49.7*	-1.1	i	2.4	1	-0.89
Cn1c2ccccc2c2cc(C(=O)NNS(=O)(=O)c3ccc(F)cc3)sc21	-13.8	-25.1	i	-5.1	1.1	-0.76
CC12COC3(C(=O)Nc4ccc5ccccc5c4)CC1CCC32C (stereo unspecified)	-3.1	-1.7	i	-4.7	1	0.5
Cc1ccc(Nc2nc3c([nH]2)c(=O)n(C)c(=O)n3C)cc1	-13.6	-2.3	i	-0.6	1	3.32*
COC(=O)Cc1c(C(=O)OC)nnn1-c1cccc(C(F)(F)F)c1	-11.5	1.7	i	3.9	1	-0.16
CCOc1ccc(-n2c(C)c(C(C)=O)c(C(C)=O)c2C)cc1	-3.0	-2.9	+	4.0	1	.
S=C1NCCNC(=S)NCCOCCOCCOCCN1	1.9	-8.7	i	-1.9	1	-0.71
O=C1Nc2ccccc2/C1=N/N=C/c1cccc(O)c1	0.8	.	.	.	.	0.35
O=C(NNc1ncc(C(F)(F)F)cc1Cl)c1c(Cl)cccc1Cl	-16.3	-153.2	+	-3.0	1	1.48
COc1ccc(NS(=O)(=O)c2cccc(C(=O)N/N=C/c3ccc4c(c3)OCCO4)c2)cc1	31.3*	-1.9	i	3.6	1	0.13
CCCCn1c(O)c(/C=C/C=C/C=Nc2ccccc2)sc1=S	-21.5	22.2	i	15.0	0.8	4.72*
COc1ccc(N2CCN(C(c3cccs3)C(C)NS(C)(=O)=O)CC2)cc1 (stereo unspecified)	0.8	-15.4	i	-1.5	1	1.02
